These results are taken from PMC10966424 (Experimental and Therapeutic Medicine, 2024).

SMILES strings stand for the structures.

The test system of data set [1] is PGE2 production in LPS-stimulated RAW 264.7 cells. The experiment in a line: LPS-stimulated PGE2 production. It counts as cell-based, murine. The following applies: Mus musculus, RAW264.7, 24 h, read-out: IC50 of PGE2, LPS (0.1 µg/ml)-stimulated RAW 264.7 cells, 24 h. Put shortly: (§1)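 Macrophages are grown in DMEM with 10% FBS at 37 °C and 5% CO2, seeded at 1x10^5 cells/well and cultured for 24 h. They are pretreated with test compound for 1 h, then given LPS for 24 h (RAW 264.7: 0.1 µg/ml; DH82: 2 µg/ml). Medium NO is measured by Griess reagent against a standard curve; supernatant PGE2 is measured by ELISA. Done at least in triplicate.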

Data set [2] can be described thus: MTT cell viability, DH82 macrophages. The class given is cell-based, canine. The following applies: dog. Put shortly: (§2)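 Cells are seeded at 1x10^5 cells/well, cultured for 24 h, then exposed to test compound at various concentrations for a further 24 h. MTT is added, formazan is dissolved in DMSO and absorbance is read at 570 nm. The tabulated viability is at 200 µM. Done at least in triplicate.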

In data set [3] the test system is NO production in LPS-stimulated RAW 264.7 cells. Nature of the data set: LPS-stimulated NO production. The class given is cell-based, murine. The following applies: Mus musculus, RAW264.7, 24 h, read-out: IC50 of NO, LPS (0.1 µg/ml)-stimulated RAW 264.7 cells, 24 h. The essentials: as §1
Data set [4] can be described thus: MTT cell viability, RAW 264.7 macrophages. The class given is cell-based, murine. The following applies: mouse. The essentials: as §2
Data set [5] relates to Mycobacterium tuberculosis. The settings on record: at low concentrations; cited from earlier work.
The next data set in a line: ABTS+ radical scavenging. The following applies: compared with parent nialamide. Put shortly:
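ABTS radical cation formed by mixing 7 mM ABTS in ethanol with 2.4 mM potassium persulfate and holding it in the dark at 25 °C for 24 h. The solution is added to test compound at several concentrations, mixed for 30 sec, then incubated for 30 min at 25 °C. Scavenging % = [1-(A2/A1)]x100, where A1 is the blank without sample. (+)-Catechin is the positive control; n=3.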

For the next data set, the system named is TNF-α. The experiment in a line: LPS-stimulated TNF-α production. The class given is cell-based, murine. The settings on record: LPS-stimulated RAW 264.7; compared with nialamide. The essentials: (§3)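 Seeding is 1x10^5 cells/well in DMEM with 10% FBS, followed by 24 h culture. Cells receive test compound for 1 h before LPS stimulation for 24 h (RAW 264.7: 0.1 µg/ml LPS; DH82: 2 µg/ml LPS). TNF-α, IL-6 and IL-10 in the culture medium are quantified by ELISA kits; n=3.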

Data set [6] has as its system iNOS. The experiment in a line: Western blot iNOS protein expression, DH82. It counts as cell-based, canine. The settings on record: LPS-stimulated DH82; compared with nialamide. The essentials:
(§4)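 Cells (2x10^5/well) are cultured for 24 h and pretreated with test compound for 1 h. LPS follows for 24 h (RAW 264.7: 0.1 µg/ml; DH82: 2 µg/ml). RIPA lysates (40 µg protein, BCA-quantified) are run on 10% SDS-PAGE and transferred to PVDF. Membranes are blocked in 5% milk, probed overnight at 4 °C with anti-iNOS and anti-COX-2 (1:1,000; canine-specific antibodies for DH82), then HRP secondary (1:3,000) for 2 h. Detection is ECL; densitometry uses GAPDH as the internal control; n=3.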

Data set [7] relates to iNOS. The experiment in a line: Western blot iNOS protein expression, RAW 264.7. It counts as cell-based, murine. The settings on record: LPS-stimulated RAW 264.7; compared with nialamide. Put shortly:
as §4
A general note: A western blot detects proteins with antibodies after separation by electrophoresis.

A further data set has as its system IL-10. The experiment in a line: LPS-stimulated IL-10 production. The following applies: LPS-stimulated RAW 264.7; compared with nialamide. The class given is cell-based, murine. The essentials: as §3
In the next data set the test system is NF-κB. The experiment in a line: Western blot NF-κB phosphorylation, RAW 264.7. It counts as cell-based, murine. The following applies: RAW 264.7 cells. Put shortly: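 RAW 264.7 cells (2x10^5/well) are pretreated with test compound for 1 h, then stimulated with 0.1 µg/ml LPS for 24 h. RIPA lysates (40 µg) are separated on 10% SDS-PAGE and blotted to PVDF. Blots are probed overnight at 4 °C with anti-p-p65, p65, p-IκB and IκB (1:1,000), followed by HRP secondary and ECL detection. GAPDH is the loading control; three independent experiments.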

The test system of data set [8] is COX-2. The experiment in a line: Western blot COX-2 protein expression, RAW 264.7. It counts as cell-based, murine. The settings on record: LPS-stimulated RAW 264.7; compared with nialamide. The essentials: as §4
A further data set has as its system IL-6. Nature of the data set: LPS-stimulated IL-6 production. It counts as cell-based, murine. The following applies: LPS-stimulated RAW 264.7; compared with nialamide. The essentials:
as §3

Data set [9] concerns ROS production in LPS-activated RAW 264.7 macrophages. Nature of the data set: Intracellular ROS. The class given is cell-based, murine. The settings on record: LPS 0.1 µg/ml, 50 to 200 µM, DCFH-DA.
The nature of the next data set: DPPH radical scavenging. The settings on record: compared with parent nialamide; 50 to 200 µM. Put shortly: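 DPPH (200 µM in EtOH) is mixed 1:2 by volume with test compound solutions (50 to 200 µM in 70% EtOH). The mixture is incubated at 30 °C in the dark for 15 min, and the drop in absorbance at 517 nm is read. Scavenging % = [1-(A2/A1)]x100, where A1 is the blank without sample. (+)-Catechin is the positive control; n=3.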

Data set [10] relates to COX-2. The experiment in a line: Western blot COX-2 protein expression, DH82. It counts as cell-based, canine. The following applies: LPS-stimulated DH82; compared with nialamide. The essentials: as §4

Regarding `NCCC(=O)NCc1ccccc1` [Compound 3, 3-amino-N-benzylpropanamide], the IC50 worked out at 155 ± 1.9 µM in data set [1] and 170 ± 1.9 µM in data set [3]. The viability at 24 h, 200 µM was 99.7 ± 1.2% in data set [2] and 102 ± 2% in [4].
For `O=C(CCNNC(=O)c1ccncc1)NCc1ccccc1` [Compound 1, nialamide, reference compound], in data set [5], the “inhibition of Mycobacterium tuberculosis” value was “effectively inhibits”. Moreover, the IC50 in data set [1] and in data set [3] was above 200 µM throughout. Moreover, the values for the viability at 24 h, 200 µM in data set [2] and in [4] were 99.9 ± 1.2% and 102 ± 2.3%, respectively.
Consider `O=C(CCO)NCc1ccccc1` [Compound 5, 3-hydroxy-N-benzylpropanamide], for which the “ABTS+ scavenging activity” value in the data set “ABTS+ radical scavenging” is recorded as “enhancement”. Further, the IC50 in data set [1] is 55.4 ± 0.7 µM; in data set [3], 63.5 ± 0.8 µM. The TNF-α production entry with TNF-α is on record as “potent dose-dependent suppression”. The iNOS protein expression result in the data set on iNOS [6] and with iNOS [7] was “significant dose-dependent suppression” each time. The viability at 24 h, 200 µM in data set [2] was determined as 97.2 ± 1%; in data set [4], 99.9 ± 2.2%. Moreover, the IL-10 production result in the data set with IL-10 was “potent dose-dependent suppression”. Moreover, in the data set on NF-κB, the “LPS-stimulated phosphorylation of NF-κB” value is “dose-dependent inhibition”. Moreover, the COX-2 protein expression result in the data set on COX-2 [8] and in the data set with COX-2 [10] was “significant dose-dependent suppression” throughout. Also, in the data set with IL-6, the IL-6 production entry is reported as “potent dose-dependent suppression”. The ROS production result in data set [9] is listed as “effectively suppress ROS production in a dose-dependent manner”. Besides, the “DPPH radical scavenging activity” value in the data set “DPPH radical scavenging” was “enhancement”.
On to `NC(=O)c1ccncc1` [Compound 7, isonicotinamide], for which the IC50 in data set [1] and in data set [3] was above 200 µM in each case. In addition, the viability at 24 h, 200 µM in data set [2] amounted to 98.4 ± 1.2%; in [4], 101 ± 1.9%.
Regarding `COCCC(=O)NCc1ccccc1` [Compound 4, 3-methoxy-N-benzylpropanamide], the IC50 in [1] was found to be 161 ± 2 µM; in data set [3], 178 ± 2 µM. Moreover, the viability at 24 h, 200 µM in data set [2] is 97.6 ± 1.1%; in data set [4] it was 102 ± 2.2%.

The viability is a read-out of living cells in per cent, often relative to untreated cells.
